The subject of data set [1] is Mus musculus. The data set can be described thus: Toxicity in Balb/C mouse assessed as change in serum ALT levels at 10 to 40 mg/kg, ip administered thrice a week for 2 weeks measured 48 hrs after last dose. It counts as organism-based. Details: dose 10-40 mg/kg, route intraperitoneal. As to conditions: in vivo. The method in brief: (§1)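 Male Balb/c mice, 6–8 wk, n=4/group, received compound i.p. in PBS (10 ul/g) 3x/wk for 2 wk. Body weight was monitored throughout. At 48 h after the last dose, mice were anesthetized with isoflurane and bled by cardiac puncture. Serum AST, ALT, BUN, bilirubin, glucose and triglycerides were compared with the saline group. ALT rise below 2x normal was counted as absent.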

The subject of data set [2] is Mus musculus. The data set can be described thus: Toxicity in Balb/C mouse assessed as change in serum bilirubin levels at 10 to 40 mg/kg, ip administered thrice a week for 2 weeks measured 48 hrs after last dose. It counts as organism-based. Also noted: dose 10-40 mg/kg, route intraperitoneal. To be noted: in vivo. The method in brief: as §1
A short description of data set [3]: Drug level in Balb/C mouse adipose tissue at 40 mg/kg, ip administered thrice a week for 2 weeks measured 48 hrs after last dose. It is filed as ADME, organism-based. Also noted: dose 40 mg/kg, route intraperitoneal. To be noted: read-out: Drug uptake. The method in brief:
(§2)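 Male Balb/c mice, 6–8 wk, n=4/group, dosed i.p. in PBS 3x/wk for 2 wk at 40 mg/kg and killed 48 h after the last dose. Liver, kidney and adipose tissue were homogenized in SDS extraction buffer and diluted to 0.2 mg tissue/mL. They were hybridized with a digoxigenin/biotin cutting probe, captured on NeutrAvidin, and digested with nuclease S1. Anti-digoxigenin-AP fluorescence was read and quantified against a 0.1–100 nM standard ladder, in quadruplicate.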

Data set [4] relates to Mus musculus. Kind of data set: Toxicity in Balb/C mouse assessed as change in serum AST levels at 10 to 40 mg/kg, ip administered thrice a week for 2 weeks measured 48 hrs after last dose. It counts as organism-based. Details: dose 10-40 mg/kg, route intraperitoneal. To be noted: in vivo. The method in brief: as §1
Data set [5] deals with Mus musculus. Kind of data set: Toxicity in Balb/C mouse assessed as change in serum triglyceride levels at 10 to 40 mg/kg, ip administered thrice a week for 2 weeks measured 48 hrs after last dose. It is filed as organism-based. Details: dose 10-40 mg/kg, route intraperitoneal. As to conditions: in vivo. The method in brief:
as §1

The test system of data set [6] is Mus musculus. The data set can be described thus: Toxicity in Balb/C mouse assessed as change in blood urea nitrogen levels at 10 to 40 mg/kg, ip administered thrice a week for 2 weeks measured 48 hrs after last dose. To be noted: in vivo. It is filed as organism-based. Details: dose 10-40 mg/kg, route intraperitoneal. In a few lines: as §1
Data set [7] relates to Mus musculus. The data set can be described thus: Toxicity in Balb/C mouse assessed as change in body weight at 10 to 40 mg/kg, ip administered thrice a week for 2 weeks measured 48 hrs after last dose. It is filed as organism-based. Also noted: dose 10-40 mg/kg, route intraperitoneal. To be noted: in vivo. In a few lines: as §1
For data set [8], the system named is Mus musculus. Kind of data set: Inhibition of PTEN expression in Balb/C mouse kidney at 10 to 40 mg/kg, ip administered thrice a week for 2 weeks measured 48 hrs after last dose.
In data set [9] the test system is Mus musculus. Kind of data set: Inhibition of PTEN expression in Balb/C mouse liver at 10 to 40 mg/kg, ip administered thrice a week for 2 weeks measured 48 hrs after last dose by Western blot analysis. It counts as functional, organism-based. In a few lines: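 Male Balb/c mice, 6–8 wk, n=4/group, dosed i.p. in PBS 3x/wk for 2 wk and killed 48 h after the last dose. Tissue was homogenized in RIPA buffer with protease inhibitors, and protein was measured by Lowry assay. Lysates were run on 10% PAGE and blotted to PVDF. Blots were probed with rabbit anti-PTEN (1:1000) and HRP anti-rabbit (1:2500), with ECL detection.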

Data set [10] relates to Mus musculus. The data set can be described thus: Inhibition of PTEN expression in Balb/C mouse white adipose tissue assessed as reduction of full length transcript at 10 to 40 mg/kg, ip administered thrice a week for 2 weeks measured 48 hrs after last dose […]. It is filed as functional, organism-based.
Data set [11] is described as follows: Drug level in Balb/C mouse kidney at 40 mg/kg, ip administered thrice a week for 2 weeks measured 48 hrs after last dose. Details: dose 40 mg/kg, route intraperitoneal. It counts as ADME, organism-based. As to conditions: read-out: Drug uptake. The method in brief:
as §2

Data set [12] can be described thus: Drug level in Balb/C mouse liver at 40 mg/kg, ip administered thrice a week for 2 weeks measured 48 hrs after last dose. It is filed as ADME, organism-based. Also noted: dose 40 mg/kg, route intraperitoneal. To be noted: read-out: Drug uptake. The method in brief: as §2
In data set [13] the test system is Mus musculus. The data set can be described thus: Toxicity in Balb/C mouse assessed as change in serum glucose levels at 10 to 40 mg/kg, ip administered thrice a week for 2 weeks measured 48 hrs after last dose. It is filed as organism-based. Also noted: dose 10-40 mg/kg, route intraperitoneal. As to conditions: in vivo. The method in brief:
as §1

Data set [14] concerns Mus musculus. The data set can be described thus: Acute toxicity in Balb/C mouse assessed as reduction in body weight at 1.5 to 6.0 umol/kg, ip administered thrice a week for 2 weeks measured 48 hrs after last dose. It is filed as organism-based. As to conditions: in vivo. The method in brief:
(§3)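 Male Balb/c mice aged 6–8 weeks, n=4 per group, dosed i.p. with compound suspended in PBS and filter sterilized, 10 ul/g body weight. Body weight tracked throughout the live phase. Under isoflurane anaesthesia, terminal cardiac-puncture bleed; serum taken for transaminases and other chemistries. Sacrifice by cervical dislocation 48 h after last dose, with liver and spleen weighed at necropsy. Kidneys examined by histopathology.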

The test system of data set [15] is Mus musculus. Kind of data set: Acute toxicity in Balb/C mouse assessed as change in liver weight at 1.5 to 6.0 umol/kg, ip administered thrice a week for 2 weeks measured 48 hrs after last dose. It is filed as organism-based. As to conditions: in vivo. The method in brief: as §3
The subject of data set [16] is Mus musculus. Kind of data set: Acute toxicity in Balb/C mouse assessed as reduction in body weight at 10.5 umol/kg, ip administered thrice a week for 2 weeks measured 48 hrs after last dose. To be noted: in vivo. It counts as organism-based. In a few lines: as §3
The test system of data set [17] is Mus musculus. The data set can be described thus: Inhibition of IR expression in Balb/C mouse liver assessed as upregulation of IR-A transcript at 1.5 umol/kg, ip administered thrice a week for 2 weeks measured 48 hrs after last dose by quantitative RT-PCR analysis.
Data set [18] relates to Mus musculus. Kind of data set: Inhibition of IR expression in Balb/C mouse kidney assessed as reduction in IR-B transcript at 6.0 umol/kg, ip administered thrice a week for 2 weeks measured 48 hrs after last dose […]. It is filed as functional, organism-based. In a few lines:
(§4)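 Male Balb/c mice, n=4 per group, dosed i.p. in PBS and sacrificed 48 h after last dose. Liver, kidney and adipose tissue homogenised at once in 4 M guanidine isothiocyanate, 25 mM EDTA, 50 mM Tris-HCl pH 6. RNA purified on columns and run by fluorescence-based quantitative RT-PCR. Target transcript levels normalised to cyclophilin A and expressed relative to saline-treated controls.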

The subject of data set [19] is Mus musculus. The data set can be described thus: Inhibition of IR expression in Balb/C mouse kidney assessed as upregulation of IR-A transcript at 6.0 umol/kg, ip administered thrice a week for 2 weeks measured 48 hrs after last dose […]. It is filed as functional, organism-based. In a few lines:
as §4

The subject of data set [20] is Mus musculus. The data set can be described thus: Inhibition of IR expression in Balb/C mouse liver assessed as upregulation of IR-A transcript at 6.0 umol/kg, ip administered thrice a week for 2 weeks measured 48 hrs after last dose by quantitative RT-PCR analysis.
For data set [21], the system named is Mus musculus. Kind of data set: Inhibition of IR expression in Balb/C mouse adipose tissue assessed as upregulation of IR-A transcript at 6.0 umol/kg, ip administered thrice a week for 2 weeks measured 48 hrs after last dose by […]. It is filed as functional. Also noted: scale not given: the % may be the effect or the level left. The method in brief:
as §4

Data set [22] concerns Mus musculus. Kind of data set: Inhibition of IR expression in Balb/C mouse kidney assessed as reduction in IR-B transcript at 1.5 umol/kg, ip administered thrice a week for 2 weeks measured 48 hrs after last dose […]. It is filed as functional, organism-based. The method in brief:
as §4

Data set [23] deals with Mus musculus. The data set can be described thus: Inhibition of IR expression in Balb/C mouse adipose tissue assessed as reduction in IR-B transcript at 6.0 umol/kg, ip administered thrice a week for 2 weeks measured 48 hrs after last dose […]. It is filed as functional. Also noted: scale not given: the % may be the effect or the level left. The method in brief:
as §4

Data set [24] has as its system Mus musculus. Kind of data set: Acute toxicity in Balb/C mouse assessed as change in plasma chemistry at 1.5 to 6.0 umol/kg, ip administered thrice a week for 2 weeks measured 48 hrs after last dose. As to conditions: in vivo. It is filed as organism-based. In a few lines:
as §3

In data set [25] the test system is Mus musculus. Kind of data set: Acute toxicity in Balb/C mouse assessed as change in spleen weight at 1.5 to 6.0 umol/kg, ip administered thrice a week for 2 weeks measured 48 hrs after last dose. As to conditions: in vivo. It counts as organism-based. The method in brief: as §3
Data set [26] concerns Mus musculus. The data set can be described thus: Inhibition of IR expression in Balb/C mouse kidney assessed as upregulation of IR-A transcript at 1.5 umol/kg, ip administered thrice a week for 2 weeks measured 48 hrs after last dose […]. It is filed as functional, organism-based. In a few lines: as §4

Active and inactive are the calls of the source. No cut-off for these calls is given here.

With `Cc1cn(CC(=O)N(CCNC(=O)CN(CCNC(=O)[C@H](CCCCN)N(CCNC(=O)[C@H](CCCCN)NC(=O)[C@@H](N)CCCCN)C(=O)Cn2cc(C)c(=O)[nH]c2=O)C(=O)Cn2ccc(N)nc2=O)CC(=O)NCCN(CC(=O)NCCN(CC(=O)NCCN(CC(=O)NCCN(CC(=O)NCCN(CC(=O)NCCN(CC(=O)NCCN(CC(=O)NCCN(CC(=O)NCCN(CC(=O)NCCN(CC(=O)NCCN(CC(=O)NCCN(CC(=O)NCCN(CC(=O)N[C@@H](CCCCN)C(N)=O)C(=O)Cn2cnc3c(N)ncnc32)C(=O)Cn2ccc(N)nc2=O)C(=O)Cn2cnc3c(N)ncnc32)C(=O)Cn2cc(C)c(=O)[nH]c2=O)C(=O)Cn2ccc(N)nc2=O)C(=O)Cn2cc(C)c(=O)[nH]c2=O)C(=O)Cn2cnc3c(N)ncnc32)C(=O)Cn2ccc(N)nc2=O)C(=O)Cn2cnc3c(N)ncnc32)C(=O)Cn2ccc(N)nc2=O)C(=O)Cn2cnc3c(=O)[nH]c(N)nc32)C(=O)Cn2cnc3c(N)ncnc32)C(=O)Cn2ccc(N)nc2=O)c(=O)[nH]c1=O`, the Activity entry with Mus musculus [1], in the data set on Mus musculus [2], in the data set on Mus musculus [4], in the data set on Mus musculus [5], in the data set on Mus musculus [6] and in the data set on Mus musculus [7] was “Non-toxic” in each case. In the data set on Mus musculus [13], the Activity result is “Non-toxic”. In addition, the concentration at 48 h came out at 4 µM in data set [3], 355 µM in data set [11] and 28 µM in data set [12]. Moreover, the inhibition entry in the data set on Mus musculus [8] and in the data set with Mus musculus [9] was “inactive” in each case. For the same molecule, the outcome in the data set with Mus musculus [10] was inactive.

`Cc1cn(CC(=O)N(CCNC(=O)CN(CCNC(=O)CN(CCNC(=O)CN(CCNC(=O)CN(CCNC(=O)CN(CCNC(=O)CN(CCNC(=O)CN(CCNC(=O)[C@H](CCCCN)N(CCNC(=O)CN(CCNC(=O)CN(CCNC(=O)CN(CCNC(=O)[C@H](CCCCN)NC(=O)[C@H](CCCCN)NC(=O)[C@H](CCCCN)NC(=O)[C@H](CCCCN)NC(=O)[C@H](CCCCN)NC(=O)[C@H](CCCCN)NC(=O)[C@H](CCCCN)NC(=O)[C@@H](N)CCCCN)C(=O)Cn2cnc3c(N)ncnc32)C(=O)Cn2ccc(N)nc2=O)C(=O)Cn2ccc(N)nc2=O)C(=O)Cn2cc(C)c(=O)[nH]c2=O)C(=O)Cn2cnc3c(N)ncnc32)C(=O)Cn2ccc(N)nc2=O)C(=O)Cn2cc(C)c(=O)[nH]c2=O)C(=O)Cn2cnc3c(=O)[nH]c(N)nc32)C(=O)Cn2cc(C)c(=O)[nH]c2=O)C(=O)Cn2ccc(N)nc2=O)C(=O)Cn2ccc(N)nc2=O)CC(=O)NCCN(CC(=O)NCCN(CC(=O)NCCN(CC(=O)NCCN(CC(=O)NCCN(CC(=O)NCCN(CC(=O)NCCN(CC(=O)NCCN(CC(=O)N[C@@H](CCCCN)C(N)=O)C(=O)Cn2cnc3c(N)ncnc32)C(=O)Cn2ccc(N)nc2=O)C(=O)Cn2ccc(N)nc2=O)C(=O)Cn2cnc3c(N)ncnc32)C(=O)Cn2ccc(N)nc2=O)C(=O)Cn2cnc3c(=O)[nH]c(N)nc32)C(=O)Cn2cnc3c(=O)[nH]c(N)nc32)C(=O)Cn2ccc(N)nc2=O)c(=O)[nH]c1=O`: the Activity result in the data set with Mus musculus [14] is on record as “Non-toxic”; in the data set on Mus musculus [15] it was “Non-toxic”; in the data set with Mus musculus [16], “Toxic”; in the data set on Mus musculus [21], 200%; with Mus musculus [23], 50%; in the data set on Mus musculus [24], “Non-toxic”. The Activity result in the data set on Mus musculus [25] was “Non-toxic”. In addition, the result in the data set with Mus musculus [17], in the data set with Mus musculus [19], with Mus musculus [20] and in the data set on Mus musculus [26] was Active. The outcome with Mus musculus [18] and in the data set on Mus musculus [22] was inactive.
